{"data": "Assay results pooled from the literature", "observed": "cell growth or viability", "note": "Protocols differ between the studies behind these lines."}
{"SMILES": "COc1ccnc(COc2ccc(NC(=O)Nc3ccc(Cl)cc3)cc2)c1OC", "cell line": "L02", "technique": "MTT", "time": "72 h", "IC50": "> 100 µM"}
{"SMILES": "CCN1CCN(c2ccc(Nc3cc(N(C)C(=O)Nc4c(Cl)c(OC)cc(OC)c4Cl)ncn3)cc2)CC1", "cell line": "Li-7", "technique": "ATP luminescence", "time": "96 h", "IC50": "> 1 µM"}
{"SMILES": "CO[C@H]1/C=C\\C=C(/C)C(=O)NC2=C(C)C(=O)C(NCCN(C)C)=C(C[C@@H](C)C[C@H](OC)[C@H](O)[C@@H](C)/C=C(\\C)[C@@H]1OC(N)=O)C2=O", "cell line": "ARPE-19", "technique": "MTT", "IC50": "> 20 µM"}
{"SMILES": "C=C(C)C(=O)Nc1ccc(-c2c(-c3ccc(Oc4nccc(C)n4)c(F)c3)c3c(N)ncnc3n2C)cc1", "cell line": "Li-7", "technique": "ATP luminescence", "time": "96 h", "IC50": "> 10 µM"}
{"SMILES": "Cc1ccc2c(Cl)cc(Cl)c(O)c2n1", "cell line": "L02", "technique": "MTT", "time": "48 h", "IC50": "> 100 µM"}
{"SMILES": "Cc1cc(Oc2ccc(NC(=O)c3sc(-c4cccnc4)nc3C)cc2)n2ncnc2n1", "cell line": "L02", "technique": "MTT", "IC50": "> 50 µM"}
{"SMILES": "COC1=C2C[C@@H](C)C[C@H](OC)[C@H](O)[C@@H](C)/C=C(\\C)[C@H](OC(N)=O)[C@@H](OC)/C=C\\C=C(/C)C(=O)NC(=CC1=O)C2=O", "cell line": "ARPE-19", "technique": "MTT", "IC50": "0.1 µM"}
{"SMILES": "c1cnc2c(c1)ccc1cccnc12", "cell line": "L02", "technique": "MTT", "time": "48 h", "IC50": "> 50 µM"}
{"SMILES": "Oc1ccc(Nc2nc(-c3ccc(Cl)cc3)cs2)cc1", "cell line": "WM-115", "technique": "MTS", "time": "72 h", "IC50": "11.7 µM"}
{"SMILES": "COc1ccc(C(=O)O[C@@H]2CN3Cc4c(cc5c(c4OC)OCO5)[C@@]24C=C[C@H](OC)C[C@@H]34)cc1OC", "cell line": "PANC-1", "technique": "WST-1", "IC50": "2.3 µM"}
{"SMILES": "Cc1c(OCC(F)(F)F)ccnc1COc1ccc(NC(=O)Nc2cccc(C(F)(F)F)c2)cc1", "cell line": "L02", "technique": "MTT", "time": "72 h", "IC50": "> 100 µM"}
{"SMILES": "CC[C@]1(O)C[C@H]2CN(CCc3c([nH]c4ccccc34)[C@@](C(=O)OC)(c3cc4c(cc3OC)N(C=O)[C@H]3[C@@](O)(C(=O)OC)[C@H](OC(C)=O)[C@]5(CC)C=CCN6CC[C@]43[C@@H]65)C2)C1", "cell line": "NALM-6", "technique": "MTT", "time": "48 h", "IC50": "0.00087 µM"}
{"SMILES": "CC[C@@H](C)[C@H](N)C(=O)N1Cc2ccccc2C1", "cell line": "OCI-AML2", "technique": "ATP luminescence", "IC50": "0.3 µM"}
{"SMILES": "Cc1ccc(S(=O)(=O)OCC(=O)Nc2ccc(C(=O)O)c(O)c2)cc1", "cell line": "OCI-AML2", "IC50": "112 µM"}
{"SMILES": "O=C(N/N=C/c1c(O)ccc2ccccc12)c1cc(-c2ccc3ccccc3c2)n[nH]1", "cell line": "WM-115", "technique": "MTS", "time": "24 h", "IC50": "9.7 µM"}
{"SMILES": "COc1cc(-c2ncn(/C=C\\C(=O)OC(C)C)n2)cc(C(F)(F)F)c1", "cell line": "OCI-AML2", "time": "72 h", "IC50": "0.017 µM"}
{"SMILES": "COCCCOc1ccnc(COc2ccc(NC(=O)Nc3ccc(OC)cc3)cc2)c1C", "cell line": "L02", "technique": "MTT", "time": "72 h", "IC50": "> 100 µM"}
{"SMILES": "COc1cc2nccc(Oc3ccc(NC(=O)C4(C(=O)Nc5ccc(F)cc5)CC4)cc3)c2cc1OC", "cell line": "OCI-AML-3", "technique": "trypan blue", "time": "72 h", "IC50": "> 9 µM"}
{"SMILES": "Cc1cc(Oc2ccc(NC(=O)c3sc(-c4ccncc4)nc3C)cc2F)c2nncn2n1", "cell line": "L02", "technique": "MTT", "IC50": "> 50 µM"}
{"SMILES": "C#CCSc1nc(Sc2nnnn2-c2ccccc2)c2nnn(Cc3ccc(OC)cc3)c2n1", "cell line": "OCI-AML-3", "technique": "MTS", "time": "6 days", "IC50": "4.72 µM"}
{"SMILES": "COCCCOc1ccnc(COc2ccc(NC(=O)Nc3cc(F)cc(F)c3)cc2)c1C", "cell line": "L02", "technique": "MTT", "time": "72 h", "IC50": "> 100 µM"}
{"SMILES": "Nc1nc(Nc2ccc3c(c2)CC[C@@H](N2CCCC2)CC3)nn1-c1cc2c(nn1)-c1ccccc1CCC2", "cell line": "OCI-AML-3", "technique": "trypan blue", "time": "72 h", "IC50": "2.9 µM"}
{"SMILES": "c1ccc(-c2ccccn2)nc1", "cell line": "L02", "technique": "MTT", "time": "48 h", "IC50": "> 50 µM"}
{"SMILES": "COc1c(C)cnc(COc2ccc(NC(=O)Nc3ccc(Cl)cc3)cc2)c1C", "cell line": "L02", "technique": "MTT", "time": "72 h", "IC50": "> 100 µM"}
{"SMILES": "N[C@@H](CC(=O)N1CCN(C(c2ccc(F)cc2)c2ccc(F)cc2)CC1)C(=O)N1Cc2ccccc2C1", "cell line": "OCI-AML2", "technique": "ATP luminescence", "time": "48 h", "IC50": "1.41 µM"}
{"SMILES": "COCCCOc1ccnc(COc2ccc(NC(=O)Nc3cccc(C(F)(F)F)c3)cc2)c1C", "cell line": "L02", "technique": "MTT", "time": "72 h", "IC50": "> 100 µM"}
{"SMILES": "Cc1cc(Oc2ccc(NC(=O)c3sc(-c4ccc(F)cc4)nc3C)cc2)c2nncn2n1", "cell line": "L02", "technique": "MTT", "IC50": "> 50 µM"}
{"SMILES": "CO[C@H]1/C=C\\C=C(/C)C(=O)NC2=CC(=O)C(NCCN(C)C)=C(C[C@@H](C)C[C@H](OC)[C@H](O)[C@@H](C)/C=C(\\C)[C@@H]1OC(N)=O)C2=O", "cell line": "ARPE-19", "technique": "MTT", "IC50": "0.15 µM"}
{"SMILES": "Cc1c(OCC(F)(F)F)ccnc1COc1ccc(NC(=O)Nc2cc(F)cc(F)c2)cc1", "cell line": "L02", "technique": "MTT", "time": "72 h", "IC50": "> 100 µM"}
{"SMILES": "Cc1cc(Oc2ccc(NC(=O)c3cnn(-c4ccc(Cl)cc4)c3C(F)(F)F)cc2F)c2nncn2n1", "cell line": "L02", "technique": "MTT", "IC50": "> 50 µM"}
{"SMILES": "CC(=O)c1cccc(N=Nc2c(C(=O)O)cc(O)c(O)c2O)c1", "cell line": "PANC-1", "technique": "MTT", "IC50": "9.2 µM"}
{"SMILES": "COc1cc2c(Oc3ccc(NC(=O)C4(C(=O)Nc5ccc(F)cc5)CC4)cc3F)ccnc2cc1OCCCN1CCOCC1", "cell line": "L02", "technique": "MTT", "IC50": "> 50 µM"}
{"SMILES": "O=C(O)/C=C/c1ccc(O)cc1", "cell line": "PANC-1", "technique": "MTT", "IC50": "> 50 µM"}
{"SMILES": "COc1c(C)cnc(COc2ccc(NC(=O)Nc3ccc(F)cc3)cc2)c1C", "cell line": "L02", "technique": "MTT", "time": "72 h", "IC50": "> 100 µM"}
{"SMILES": "Cc1cc(Oc2ccc(NC(=O)c3cnn(-c4ccc(Cl)cc4)c3C(F)(F)F)cc2F)n2ncnc2n1", "cell line": "L02", "technique": "MTT", "IC50": "> 50 µM"}
